The text below walks through data of ChEMBL document CHEMBL1154189 (J Med Chem, 2009).

In one series the test system is Saccharomyces cerevisiae. Put plainly: Mutagenic activity in Saccharomyces cerevisiae after 3 hrs. Particulars: in vivo. Type of series: ADME, organism-based. Summed up:
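Tested in a Saccharomyces cerevisiae strain engineered with three phenotypic readouts, with 3 hour incubation against DMSO vehicle.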

The subject of series [1] is HuT78. Put plainly: Cytotoxicity against human HUT78 cells assessed as LDH release at 100 nM after 48 hrs. On the technique in general: LDH leaks from cells whose membrane has failed.
The subject of series [2] is HuT78. Put plainly: Induction of apoptosis in human HUT78 cells assessed as caspase 3/7 activation after 24 hrs by luminometry. Type of series: functional, cell-based. Put shortly: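 Hut78 CTCL cells were plated and dosed immediately with ethanol vehicle, test agent, water, or sodium butyrate (positive control), then incubated 24 hours. Caspase-Glo lysis/substrate mix was added, and cleavage of the substrate by caspase 3/7 was read as luminescence. Ethanol-treated cells served as the comparison.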

Series [3] deals with HuT78. Nature of the series: Cytotoxicity against human HUT78 cells assessed as LDH release at 10 mM after 48 hrs.

Activity calls are given as the source filed them. No cut-off for these calls is given here.

Turning to `Cc1cc2c(cc1C(=O)c1ccc(C(=O)O)c([N+](=O)[O-])c1)C(C)(C)CCC2(C)C`, the Activity result in the series with Saccharomyces cerevisiae was “Non-toxic”.

Consider `Cc1cc2c(cc1C(=O)c1ccc(C(=O)O)cc1F)C(C)(C)CCC2(C)C`, for which the result in the series with HuT78 [1] was Active. For the same compound, in the series on Saccharomyces cerevisiae, the Activity result is reported as “Non-toxic”. The result with HuT78 [2] was inactive.

On to `NC(=O)NO` [HYDROXYUREA], for which, in the series with HuT78 [3], the Activity is recorded as 97%.

In the case of `C=C(c1cc(C(=O)O)cc(C(=O)O)c1)c1cc2c(cc1C)C(C)(C)CCC2(C)C`, in the series with Saccharomyces cerevisiae, the Activity result is on record as “Non-toxic”.

Take `Cc1cc2c(cc1C(=O)c1ccc(C(=O)O)cc1)C(C)(C)CCC2(C)C`: the Activity entry in the series with Saccharomyces cerevisiae is “Non-toxic”.

In the case of `Cc1cc2c(cc1C(=O)c1ccc(C(=O)O)c(F)c1)C(C)(C)CCC2(C)C`, the Activity result with Saccharomyces cerevisiae is recorded as “Non-toxic”.

As for `Cc1cc2c(cc1C(=O)c1cc(C(=O)O)cc(C(=O)O)c1)C(C)(C)CCC2(C)C`, the Activity entry with Saccharomyces cerevisiae is given as “Non-toxic”.

Take `Cc1cc2c(cc1C(=O)c1cccc(C(=O)O)c1)C(C)(C)CCC2(C)C`: in the series on Saccharomyces cerevisiae, the Activity result is recorded as “Non-toxic”.

For the compound `C=C(c1ccc(C(=O)O)cc1)c1cc2c(cc1C)C(C)(C)CCC2(C)C` [BEXAROTENE], the Activity entry with Saccharomyces cerevisiae is “Non-toxic”.
